Reference: ChEMBL document CHEMBL5244249, “Discovery of tofacitinib derivatives as orally active antitumor agents based on the scaffold hybridization strategy” (Eur J Med Chem, 2020)

Experiments:
BGC-823 = test: Antiproliferative activity against human BGC-823 cells assessed as inhibition of cell growth incubated for 72 hrs by MTT assay; assay type: functional, cell-based; conditions: BGC-823, 72 h
Procedure, shortened: (§1)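 Antiproliferative screen in gastric cancer lines MGC-803, HGC-27 and BGC-823 by MTT assay; IC50 reported as mean ± SD.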

HGC-27 = test: Antiproliferative activity against human HGC-27 cells assessed as inhibition of cell growth incubated for 72 hrs by MTT assay; assay type: functional, cell-based; conditions: HGC-27, 72 h; procedure, shortened: as §1
[1] = Cytotoxicity against human GES1 cells assessed as inhibition of cell growth incubated for 72 hrs by MTT assay; assay type: toxicity, cell-based
MGC-803 = test: Antiproliferative activity against human MGC-803 cells assessed as inhibition of cell growth incubated for 72 hrs by MTT assay; assay type: functional, cell-based; conditions: MGC-803, 72 h; procedure, shortened: as §1
PC-9 = test: Antiproliferative activity against human PC-9 cells assessed as inhibition of cell growth incubated for 72 hrs by MTT assay; assay type: functional, cell-based; conditions: PC-9, 72 h
MCF7 = test: Antiproliferative activity against human MCF7 cells assessed as inhibition of cell growth incubated for 72 hrs by MTT assay; assay type: functional, cell-based; conditions: MCF7, 72 h
NCI-H1975 = test: Antiproliferative activity against human NCI-H1975 cells assessed as inhibition of cell growth incubated for 72 hrs by MTT assay; assay type: functional, cell-based; conditions: NCI-H1975, 72 h

Row | SMILES | IC50 (BGC-823) | IC50 (HGC-27) | IC50 at 72 h [1] | IC50 (MGC-803) | IC50 (PC-9) | IC50 (MCF7) | IC50 (NCI-H1975)
1 | Cc1cc(N2CC[C@@H](C)[C@@H](N(C)c3ncnc4[nH]ccc34)C2)n2nc(SCCc3ccccc3)nc2n1 | 28 µM | 11.8 µM | 66.2 µM | 6.19 µM | – | – | –
2 | Cc1cc(N2CC[C@@H](C)[C@@H](N(C)c3ncnc4[nH]ccc34)C2)n2nc(SCc3ccc(Cl)cc3)nc2n1 | 26.3 µM | 18.4 µM | > 100 µM | 16 µM | – | – | –
3 | Cc1cc(N2CC[C@@H](C)[C@@H](N(C)c3ncnc4[nH]ccc34)C2)n2nc(SCC3CC3)nc2n1 | 36.5 µM | 21.4 µM | 27.9 µM | 9.54 µM | – | – | –
4 | Cc1cc(N2CC[C@@H](C)[C@@H](N(C)c3ncnc4[nH]ccc34)C2)n2nc(SCc3ccc(F)cc3)nc2n1 | 44.3 µM | 26 µM | 12.3 µM | 11.9 µM | – | – | –
5 | Cc1cc(N2CC[C@@H](C)[C@@H](N(C)c3ncnc4[nH]ccc34)C2)n2nc(SCc3ccccc3)nc2n1 | 14.3 µM | 13.9 µM | 67.2 µM | 5.87 µM | – | – | –
6 | CCCSc1nc2nc(C)cc(N3CC[C@@H](C)[C@@H](N(C)c4ncnc5[nH]ccc45)C3)n2n1 | 51.2 µM | 20.9 µM | 67.1 µM | 15.5 µM | – | – | –
7 | Cc1cc(N2CC[C@@H](C)[C@@H](N(C)c3ncnc4[nH]ccc34)C2)n2nc(SCc3ccc([N+](=O)[O-])cc3)nc2n1 | 59.6 µM | 29.4 µM | 36.6 µM | 26.9 µM | – | – | –
8 | Cc1cc(N2CC[C@@H](C)[C@@H](N(C)c3ncnc4[nH]ccc34)C2)n2nc(SCc3ccc(F)c(Cl)c3)nc2n1 | 98.9 µM | > 100 µM | > 100 µM | 52 µM | – | – | –
9 | C[C@@H]1CCN(c2cc(-c3ccccc3)nc3ncnn23)C[C@@H]1N(C)c1ncnc2[nH]ccc12 | > 100 µM | > 100 µM | > 100 µM | 84.9 µM | – | – | –
10 | COc1ccc(CSc2nc3nc(C)cc(N4CC[C@@H](C)[C@@H](N(C)c5ncnc6[nH]ccc56)C4)n3n2)cc1 | 69.9 µM | 18.2 µM | > 100 µM | 15.2 µM | – | – | –
11 | Cc1cc(N2CC[C@@H](C)[C@@H](N(C)c3ncnc4[nH]ccc34)C2)n2nc(SCC3CCCCC3)nc2n1 | 16.3 µM | 11.5 µM | 98.2 µM | 9.17 µM | – | – | –
12 | C=CCSc1nc2nc(C)cc(N3CC[C@@H](C)[C@@H](N(C)c4ncnc5[nH]ccc45)C3)n2n1 | 40.9 µM | 35.2 µM | > 100 µM | 32.5 µM | – | – | –
13 | Cc1cc(N2CC[C@@H](C)[C@@H](N(C)c3ncnc4[nH]ccc34)C2)n2nc(SCc3ccccc3Br)nc2n1 | 81.1 µM | 21.3 µM | > 100 µM | 27 µM | – | – | –
14 | Cc1ccc(CSc2nc3nc(C)cc(N4CC[C@@H](C)[C@@H](N(C)c5ncnc6[nH]ccc56)C4)n3n2)cc1 | 69.5 µM | 15.2 µM | 82.5 µM | 5.86 µM | – | – | –
15 | Cc1nc2nc(SCc3ccc(Cl)cc3)nn2c(N2CC[C@@H](C)[C@@H](N(C)c3ncnc4[nH]ccc34)C2)c1C | > 100 µM | > 100 µM | 99.2 µM | 90.5 µM | – | – | –
16 | Cc1cc(N2CC[C@@H](C)[C@@H](N(C)c3ncnc4[nH]ccc34)C2)n2nc(SCc3cc(Cl)ccc3Cl)nc2n1 | 18.9 µM | 19.2 µM | 87.5 µM | 9.85 µM | – | – | –
17 | Cc1cc(N2CC[C@@H](C)[C@@H](N(C)c3ncnc4[nH]ccc34)C2)n2nc(SCc3ccc(Br)cc3)nc2n1 | 28 µM | 19.5 µM | 55.6 µM | 4.02 µM | – | – | –
18 | Cc1cc(N2CC[C@@H](C)[C@@H](N(C)c3ncnc4[nH]ccc34)C2)n2nc(SCCCc3ccccc3)nc2n1 | > 100 µM | > 100 µM | > 100 µM | > 100 µM | – | – | –
19 | CCc1cc(N2CC[C@@H](C)[C@@H](N(C)c3ncnc4[nH]ccc34)C2)n2ncnc2n1 | 82.2 µM | > 100 µM | > 100 µM | 80.2 µM | – | – | –
20 | Cc1cc(N2CC[C@@H](C)[C@@H](N(C)c3ncnc4[nH]ccc34)C2)n2nc(SCc3cc(=O)oc4c3ccc3ccccc34)nc2n1 | > 100 µM | > 100 µM | > 100 µM | > 100 µM | – | – | –
21 | CCCCCc1c(C)nc2nc(SCc3ccc(Cl)cc3)nn2c1N1CC[C@@H](C)[C@@H](N(C)c2ncnc3[nH]ccc23)C1 | 32.3 µM | > 100 µM | > 100 µM | > 100 µM | – | – | –
22 | C[C@@H]1CCN(c2c3c(nc4ncnn24)CCC3)C[C@@H]1N(C)c1ncnc2[nH]ccc12 | > 100 µM | 50.5 µM | > 100 µM | 55.9 µM | – | – | –
23 | Cc1cc(N2CC[C@@H](C)[C@@H](N(C)c3ncnc4[nH]ccc34)C2)n2ncnc2n1 | 67.4 µM | 11.3 µM | 57.9 µM | 4.35 µM | 20.9 µM | 33.8 µM | 22.2 µM
24 | Cc1cc(N2CC[C@@H](C)[C@@H](N(C)c3ncnc4[nH]ccc34)C2)n2nc(SCc3csc4ccc(Cl)cc34)nc2n1 | > 100 µM | > 100 µM | > 100 µM | > 100 µM | – | – | –
25 | Cc1cc(N2CC[C@@H](C)[C@@H](N(C)c3ncnc4[nH]ccc34)C2)n2nc(SCc3nc4ccccc4[nH]3)nc2n1 | > 100 µM | > 100 µM | 40.2 µM | 21.2 µM | – | – | –
26 | C#CCSc1nc2nc(C)cc(N3CC[C@@H](C)[C@@H](N(C)c4ncnc5[nH]ccc45)C3)n2n1 | 62.1 µM | 35.1 µM | > 100 µM | 18.1 µM | – | – | –
27 | O=c1[nH]cc(F)c(=O)[nH]1 [FLUOROURACIL] | 5.89 µM | 5.75 µM | 2.37 µM | 3.79 µM | 3.25 µM | 4.76 µM | 2.67 µM
28 | C[C@@H]1CCN(C(=O)CC#N)C[C@@H]1N(C)c1ncnc2[nH]ccc12 [TOFACITINIB] | – | – | – | > 100 µM | > 100 µM | > 100 µM | > 100 µM
